Experimental data collected from several papers.
Lines come from different studies, so protocols differ. pEC50, pIC50, pKi: −log10 of the molar value.
AChE: AChE (Phlebotomus papatasi, UniProt M1F887)
ESR1: Estrogen receptor (ESR1, Homo sapiens, UniProt P03372)
M-phase phosphoprotein 8 chromodomain: M-phase phosphoprotein 8, chromodomain (Homo sapiens, UniProt Q99549)
HTR1A: 5-hydroxytryptamine receptor 1A (HTR1A, Homo sapiens, UniProt P08908)

SMILES | target | test | endpoint | result
C=CC[N+](C)(C)c1ccc(CCC(=O)CCc2ccc([N+](C)(C)CC=C)cc2)cc1 | AChE | enzyme activity, inhibitor | pIC50 | 7.52
C[C@]12CC[C@H]3[C@@H](CCC4=C[C@@H](O)CC[C@@H]43)[C@@H]1CC[C@@H]2O | ESR1 | ligand displacement | pIC50 | 6.87
CCN(CCCC[C@H](NC(=O)[C@H](C)NC(=O)[C@H](C)NC(=O)[C@H](Cc1ccccc1)NC(=O)c1cccnc1)C(=O)N[C@@H](CO)C(N)=O)C(C)C | M-phase phosphoprotein 8 chromodomain | cell-free assay, TR-FRET | pIC50 | 5.47
C[C@]1(O)CC[C@H]2[C@@H]3CCC4=CC(=O)CCC4=C3CC[C@@]21C | ESR1 | reporter gene, agonist | pEC50 | 5.37
NCCc1c[nH]c2ccc(Cl)cc12 | HTR1A | ligand displacement, radioligand | pKi | 8.26
CNC(=O)Oc1ccc2c(c1)[C@]1(C)CCN(C)[C@@H]1N2C | AChE | enzyme activity, inhibitor | pIC50 | 8.05
NCCc1c[nH]c2ccc(F)cc12 | HTR1A | ligand displacement, radioligand | pKi | 7.74
CCN(CCCC[C@H](NC(=O)[C@H](CC(C)C)NC(=O)[C@H](C)NC(=O)[C@H](CC1CCCCC1)NC(=O)c1cccnc1)C(=O)N[C@@H](CO)C(N)=O)C(C)C | M-phase phosphoprotein 8 chromodomain | cell-free assay, TR-FRET | pIC50 | 5.82
